# KLK7 zymogen act = activators of human kallikrein-7 zymogen | purified proKLK7, EDANS-DABCYL substrate fluorescence; 100% is mature enzyme control, 0% vehicle | AID 652039 | activation, % at 7 µM | hit rate 0.9% among 370,000;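 active = activation above the mean of all tested compounds plus 3 SD, computed per campaign excluding outliers beyond control limits, cut at about 13% in these data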
# CendR NRP1 mod = NRP-1/CendR interaction modulation. O14786. FAM-RPARPAR peptide binding to NRP-1, fluorescence polarization. inhibition, % at 25 µM. hit rate 0.85% among 360,000. AID 602438;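 active = inhibition or corrected inhibition above about 18%, plus a signal ratio from 0.5 to 1.5, limit read from the data, passing the limit was not always enough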
# Tn7 DDE FP = DD(E)-Tn7 binding inhibition, primary FP screen; P02675; inhibition, % at 8.3 µM; AID 720508; FP displacement of FITC-Tn7 peptide from fibrin DD(E); 0% = median of compound wells per plate; hit rate 0.13% among 370,000;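 active = inhibition above the mean of compounds falling within the control limits plus 3 SD of them, cut at about 14% in these data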;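 also: 0% = plate median of compound wells and 100% = 10 µM Aha-Tn7 peptide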
# Target sequence (P02675 whole entry, looked up): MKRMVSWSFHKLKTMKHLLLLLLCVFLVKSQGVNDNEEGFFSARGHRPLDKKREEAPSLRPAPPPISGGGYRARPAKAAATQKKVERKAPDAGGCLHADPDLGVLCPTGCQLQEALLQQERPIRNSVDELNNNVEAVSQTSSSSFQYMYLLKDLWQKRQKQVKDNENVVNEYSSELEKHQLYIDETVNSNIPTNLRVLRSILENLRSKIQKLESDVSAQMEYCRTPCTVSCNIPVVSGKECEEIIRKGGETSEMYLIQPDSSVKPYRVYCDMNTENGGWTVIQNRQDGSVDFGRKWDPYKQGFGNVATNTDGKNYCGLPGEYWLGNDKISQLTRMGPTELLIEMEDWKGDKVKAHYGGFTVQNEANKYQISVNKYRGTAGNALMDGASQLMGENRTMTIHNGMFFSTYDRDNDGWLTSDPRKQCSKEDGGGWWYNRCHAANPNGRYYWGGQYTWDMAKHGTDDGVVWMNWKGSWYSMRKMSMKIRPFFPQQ
#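 System: human fibrin DD(E); quantity: Fibrin-DD(E) at 2 µM final; also added: fluorescent Tn7 probe at 0.1 µM; compound dosing: single nominal test concentration of 8.3 µM per compound; schedule: 10 min preincubation, 3 h with tracer, room temperature; detection: fluorescence polarization of the labelled Tn7 tracer; repeats: one replicate per compound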
# PLCb3 inh = blocks human PLC-beta3 enzyme activity | inhibition, % at 12.2 µM | AID 720704 | Q01970 | hit rate 0.18% among 370,000 | Purified PLC-beta3, fluorogenic substrate, fluorescence; in the data active = inhibition above about 11%;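 also: 0% = median of compound wells on plate and 100% = full blocker control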
# DDE Tn6 FP inh = DD(E)-Tn6 binding inhibition, primary FP screen; hit rate 0.21% among 370,000; Fibrin DD(E) TRITC-Tn6 fluorescence polarization displacement; inhibition, % at 8.3 µM; P02675; AID 720509;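 active = inhibition above a per-campaign cutoff: mean of compounds within control limits plus 3 SD, cut at about 15% in these data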;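 also: 0% = median of all compound wells on the plate and 100% = blocking peptide control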
# PLC-gamma1 inh = PLC-gamma1 (human) inhibition, primary screen | inhibition, % at 12.2 µM | purified PLC-gamma1, fluorogenic substrate, fluorescence | hit rate 0.84% among 370,000 | P19174; in the data active = inhibition above about 9.5%
# An asterisk follows results filed as active; i = inactive; . = not tested or not shown; + = active, no number. A selection: hits, their analogues and other compounds. The true share with any hit is near 3%.
SMILES,KLK7 zymogen act,CendR NRP1 mod,Tn7 DDE FP,PLCb3 inh,DDE Tn6 FP inh,PLC-gamma1 inh
O=C(O)c1ccccc1NS(=O)(=O)c1cccc2cccnc12,-0.2,-0.5,-1.8,10.9*,-1.9,7.9
O=C(O)c1cc(O)c2c(c1)C(=O)c1cccc(O)c1C2=O,1.7,-1.0,3.1,-12.3,30.2*,-14.0
COc1ccc(NS(=O)(=O)c2cc(NC(=O)C3=NN(c4ccccc4)C(=O)CC3)ccc2OC)cc1,-0.1,27.4*,4.7,-5.5,-10.2,-2.3
CCc1cccc(NC(=O)CCc2c(C)nn(-c3ccc(N4CCOCC4)nn3)c2C)c1,0.5,31.7*,2.5,-5.2,-2.5,1.8
CC(C)CNC(=O)OCc1cn(Cc2ccccc2C(F)(F)F)nn1,-0.5,.,6.1,0.3,4.5,-1.8
Cc1cc(=O)oc2c3c(ccc12)OC/C3=N/N,-8.2,-15.9,-0.5,-485.9,4.2,-339.1
CCCc1nnn(S(=O)(=O)c2ccc([N+](=O)[O-])cc2)c1CCC,-0.4,-0.1,-1.0,13.2*,8.1,11.9*
CCOC(=O)c1[nH]c2ccc(OC)cc2c1NC(=O)c1ccc2c(c1)OCO2,-0.2,2.7,3.8,-23.5,-1.1,-17.9
COc1ccc(NS(=O)(=O)c2cccc(C(=O)N/N=C/c3cn(-c4ccccc4)nc3-c3ccccc3)c2)cc1,-0.2,-8.0,-8.1,-8.6,-4.8,2.0
Cc1ccc(OCC(=O)c2c(N)n(C)c(=O)n(C)c2=O)c([N+](=O)[O-])n1,0.6,20.6*,2.8,-19.4,2.0,-11.3
CC(=O)c1c(C)[nH]c(C(=O)OCC(=O)Nc2cc(Cl)ccc2[N+](=O)[O-])c1C,0.3,-3.7,-7.4,10.4,2.3,10.8*
O=Cc1ccc(-c2ccccc2C(=O)O)o1,-0.1,34.6*,1.7,-9.4,-0.6,-3.4
CC(=O)NNC(=O)CN1C(=O)/C(=C/c2ccccc2)SC1=S,-0.2,10.7,-4.6,5.2,-4.0,7.7
O=CN1CCN(C(=O)COc2ccc(Cl)cc2Br)CC1,-0.9,0.7,1.6,-0.3,-2.2,-0.5
Cc1c[nH]c2cccc(-c3ccc(OCc4ccccc4)cc3)c12,-0.7,.,7.3,-4.3,-5.3,-1.2
O=C(CSc1ccccc1)NC1CCCCN(Cc2cccc(Cl)c2)C1=O (stereo unspecified),0.1,.,2.4,-1.3,-11.4,-1.2
COc1cc2c(C#N)c(N3CCCCC3)nc(N)c2c(N)n1,-2.8,5.8,-5.8,-440.0,0.4,-362.6
Cc1ccc(Oc2ccc(Cl)cc2N)cc1,-0.3,4.1,-0.9,1.7,4.8,-0.6
O=C(COC(=O)Cc1cccs1)NCc1ccc(F)cc1,-0.7,24.9*,-4.3,-11.2,-5.7,-4.5
N#CCC[C@H]1CC[C@]2(CCCN(Cc3cccc4ccccc34)C2)O1,0.2,.,-2.4,1.7,0.3,-1.4
C=CCn1c(SCC(=O)O)nc2sc(CC)cc2c1=O,-0.8,26.4*,-1.0,5.7,-4.2,1.3
COc1ccc(/C=C/C(Cc2cccc(C(C)=O)c2)c2ccc(C)cc2)cc1 (stereo unspecified),0.4,.,-2.0,-4.8,0.6,-1.1
CCNC(=O)N1CCN(c2ccc(N3CCN(Cc4ccccc4)[C@H](C)C3)c(C)c2)[C@H](C)C1,0.6,.,0.3,1.5,9.0,-0.2
COCc1nnc(NC(=O)C(C)C)s1,-0.1,25.7*,-3.1,0.0,2.3,0.1
NNC(=O)c1ccc(Cn2cc(Cl)cn2)o1,-0.4,10.5,-7.7,-8.2,-4.7,2.2
SMILES,KLK7 zymogen act,CendR NRP1 mod,Tn7 DDE FP,PLCb3 inh,DDE Tn6 FP inh,PLC-gamma1 inh
COC(=O)CCCC1=CC2=C(c3ccccc3)C(=O)C(C)(OC(=O)C3CCCC3)C(=O)C2=CN1Cc1ccco1 (stereo unspecified),1.0,29.5*,6.8,-22.2,-1.8,-25.5
CC(Oc1ccc2c3c(c(=O)oc2c1)CCC3)C(=O)NC1CCN(Cc2ccccc2)CC1 (stereo unspecified),0.8,18.0*,-1.0,-11.0,4.1,-5.3
Cc1ccc(C(=O)NCCN2C(=O)C3C4C=CC(C4)C3C2=O)cc1 (stereo unspecified),0.8,.,-6.7,0.2,-2.9,-0.1
COc1ccc(C/C(C)=N/NC(=S)Nc2ccc(Cl)cc2)cc1,-0.1,41.3*,5.0,-8.1,4.7,-4.1
COC(=O)[C@]12C[C@H](CC(=O)NCc3cccs3)C(=O)N(Cc3ccc4c(c3)OCO4)C1=C[C@H](C(C)C)O[C@@H]2C1CC1,0.8,.,0.8,1.8,-7.3,-0.2
Nc1ccc(C#Cc2c(-c3ccsc3)oc3ccc(N4CCOCC4)cc23)cc1,-26.5,26.0*,-0.1,i,-4.5,i
Cc1cc2c(cc1C)NC(c1nc3ccccc3[nH]1)C1=C(CC(C)(C)CC1=O)N2 (stereo unspecified),-0.2,29.2*,0.6,-4.6,7.9,-5.0
COP(=O)(OC)C(Cc1ccccc1)NC(=O)CNC(=O)OCc1ccccc1 (stereo unspecified),-0.5,.,-6.0,1.4,5.0,-0.6
CC[C@H](C)[C@@H](COC=O)NC(=O)[C@H]1O[C@@H](n2ccc(N)nc2=O)[C@H](O)[C@@H]1O,0.2,31.4*,1.6,2.6,-1.2,3.7
C=CCN(CC#CC1=CCCCC1)CC1CC1,0.0,.,9.0,1.1,2.9,-0.8
COC(=O)C1=C(C)NC(C)=C(C(=O)OC)C1c1cn(-c2ccccc2)nc1-c1ccco1,55.2*,-11.8,-4.8,-143.2,-1.2,-92.2
Cc1ccc(NC(=O)OC2CCC23CCCCC3)cc1 (stereo unspecified),-0.2,.,-0.6,0.0,3.7,0.2
COC/C=C/C1=CC2=CC(=O)C(C)(OC(=O)c3cnc4ccccc4n3)C(=O)C2=CN1Cc1ccccc1 (stereo unspecified),0.9,24.9*,1.3,-14.1,11.9,-12.3
O=C(c1ccc(F)cc1)C(CN1CCOCC1)c1ccccc1 (stereo unspecified),-0.1,27.4*,-2.0,6.0,-2.1,4.9
COc1ccc2c(c1)N(C)/C(=C1/SC(=NCc3ccccc3)N(c3ccccc3)C1=O)S2,-0.6,26.6*,-2.6,5.2,2.7,3.7
COc1cc(NC(=O)c2ccccn2)ccc1NC(=O)c1ccccc1Cl,.,.,-9.1,-15.5,-9.5,-3.5
CCCN1CCCc2cc(CN)ccc21,-0.8,25.2*,4.8,-85.6,4.8,-56.4
CCCCN(C)C(=O)c1ccc2c(c1)NC(=O)C(C)(C)O2,0.2,.,2.9,-1.9,4.8,0.0
CCCCNC(=O)[C@@H]1CCCN1S(=O)(=O)c1cccc2cccnc12,0.5,33.0*,0.0,2.5,3.4,2.6

# Assay outcomes (PubChem BioAssay)
